One test has as its system SK-HEP1. The test can be described thus: Antiproliferative activity against human SKHEP1 cells after 24 to 72 hrs by SRB assay. Format: functional, cell-based. An outline of the steps:
(§1)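 Cells from ATCC were grown at 37 °C in 5% CO2, in RPMI 1640 (A549, HCT116, SNU-638) or DMEM (MDA-MB-231, SK-HEP-1, MRC5) with 10% FBS. They were seeded at 6 × 10^3 cells/well for 24 h, then exposed for 72 h. Cells were TCA-fixed, stained with 0.4% SRB, and read at 515 nm against day-zero plates. IC50 came from nonlinear regression, as means ± SD.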
On the technique in general: Sulforhodamine B stains cellular protein and so reports cell mass.

The next test relates to MRC5. The test can be described thus: Antiproliferative activity against human MRC5 cells after 24 to 72 hrs by SRB assay. It counts as cell-based. The gist of the method:
as §1

A further test has as its system SNU-638. The experiment in a line: Antiproliferative activity against human SNU638 cells after 24 to 72 hrs by SRB assay. It counts as functional, cell-based. The gist of the method:
as §1

In a further test the test system is HCT-116. The test can be described thus: Antiproliferative activity against human HCT116 cells after 24 to 72 hrs by SRB assay. It counts as functional, cell-based. An outline of the steps:
as §1

The subject of a further test is A549. The test can be described thus: Antiproliferative activity against human A549 cells after 24 to 72 hrs by SRB assay. It counts as functional, cell-based. The gist of the method:
as §1

The test system of a further test is MDA-MB-231. The experiment in a line: Antiproliferative activity against human MDA-MB-231 cells after 24 to 72 hrs by SRB assay. It counts as functional, cell-based. The gist of the method:
as §1

Here are results for one molecule from ChEMBL document CHEMBL4477197, “Antitumor Activity of Spicatoside A by Modulation of Autophagy and Apoptosis in Human Colorectal Cancer Cells” (J Nat Prod, 2016).

As usually defined, the IC50 is the concentration at which inhibition is half-maximal. A low value points to greater potency. Consider `Cc1c2ccncc2c(C)c2c1[nH]c1ccccc12` [ELLIPTECINE], for which the IC50 was 400 nM in the test with SK-HEP1; 1300 nM in the test on MRC5; 2700 nM in the test with SNU-638; 1000 nM in the test on HCT-116; 400 nM in the test with A549; 100 nM in the test with MDA-MB-231.
